Reference: ChEMBL document CHEMBL4725271, “Design and synthesis of pyrazolo[3,4-d]pyrimidinone derivatives: Discovery of selective phosphodiesterase-5 inhibitors” (Bioorg Med Chem Lett, 2020)

Tests used:
[1] = molecular target: cGMP-specific 3',5'-cyclic phosphodiesterase (Homo sapiens, UniProt O76074); experiment: Inhibition of PDE5 (unknown origin)
Corpus cavernosum [2] = experiment: Induction of smooth muscle relaxation in male albino rat corpus-cavernosum assessed as reduction in phenylephrine-induced contraction; type: functional, tissue-based
Corpus cavernosum [3] = experiment: Induction of smooth muscle relaxation in male albino rat corpus-cavernosum assessed as reduction in phenylephrine-induced contraction relative to sildenafil; type: functional
In short: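 Isolated penile corpus cavernosum strips from adult male albino rats anaesthetized with sodium pentobarbital (50mg/kg, i.v.), held in Krebs-Henseleit solution at 37°C aerated with carbogen under 1g initial tension. Equilibrated ~90 min with solution renewed every 15 min. Cumulative concentration-response curves in phenylephrine-contracted tissue, recorded isometrically.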

| IC50 [1] [µM] | EC50 (Corpus cavernosum [2]) [µM] | Structure (SMILES) | Emax (Corpus cavernosum [3]) [%] |
| --- | --- | --- | --- |
| 0.012 |  | COc1ccc(CNc2nc(OCc3ccccn3)ncc2C(=O)Nc2ncccn2)cc1Cl |  |
|  | 0.234 | CCCOc1ccccc1-c1nc2c(cnn2-c2ccccc2)c(=O)[nH]1 | 150 |
| 0.0061 |  | COc1ccc(CNc2nc(N3CCC[C@H]3CO)ncc2C(=O)NC[C@@H]2CN(C)CCO2)cc1Cl |  |
|  | 0.707 | Nc1ccccc1NCc1nc2c(cnn2-c2ccc(Br)cc2)c(=O)[nH]1 | 148 |
| 0.032 |  | COc1ccc(CNc2nc(N3CCO[C@H](CO)C3)ncc2C(=O)NCc2ccccn2)cc1Cl |  |
| 0.0035 |  | COc1ccc(CNc2nc(OCc3ccccn3)ncc2C(=O)N[C@H]2CC[C@@H](O)CC2)cc1Cl |  |
| 0.025 |  | COc1ccc(CN=c2[nH]c(N3CCC[C@H]3CO)ncc2C(=O)NCc2ncccn2)cc1Cl (stereo in doubt; T5) |  |
| 0.0018 |  | COc1ccc(CNc2nc(N3CCC[C@H]3CO)ncc2C(=O)N[C@H]2CC[C@H](O)CC2)cc1Cl |  |
| 0.0021 |  | COc1ccc(CNc2nc(OCc3ccccn3)ncc2C(=O)OCc2ccccn2)cc1Cl |  |
| 0.012 |  | COc1ccc(CNc2nc(OCc3ccccn3)ncc2C(=O)NCCCCO)cc1Cl |  |
| 0.0065 |  | COc1ccc(CNc2nc(N3Cc4ccccc4C[C@@H]3CO)ncc2C(=O)NCc2ccccn2)cc1Cl |  |
|  | 0.1 | COC(=O)c1ccccc1OCc1nc2c(cnn2-c2ccccc2)c(=O)[nH]1 | 130 |
|  | 5.05 | O=c1[nH]c(CNc2ccccc2O)nc2c1cnn2-c1ccc(Br)cc1 | 133 |
|  | 0.83 | CCCOc1ccccc1-c1nc2c(cnn2-c2ccc(Br)cc2)c(=O)[nH]1 | 140 |
| 0.059 |  | COc1ccc(CNc2nc(N3CCC(O)CC3)ncc2C(=O)NCc2ccccn2)cc1Cl |  |
| 0.0052 |  | COc1ccc(CN=c2[nH]c(N3CCC[C@H]3CO)ncc2C(=O)NCc2ncccn2)cc1Cl (stereo in doubt; T6) |  |
|  | 6.8 | Nc1ccccc1NCc1nc2c(cnn2-c2ccccc2)c(=O)[nH]1 | 113 |
| 0.063 |  | COc1ccc(CNc2nc(N3CCCC[C@H]3CO)ncc2C(=O)NCc2ncccn2)cc1Cl |  |

| IC50 [1] [µM] | EC50 (Corpus cavernosum [2]) [µM] | Structure (SMILES) | Emax (Corpus cavernosum [3]) [%] |
| --- | --- | --- | --- |
| 0.0027 |  | COc1ccc(CNc2nc(OCc3ccccn3)ncc2C(=O)NCc2ccccn2)cc1Cl |  |
| 0.032 |  | COc1ccc(CNc2nc(N(C)CCO)ncc2C(=O)NCc2ccccn2)cc1Cl |  |
|  | 0.5 | CC(C)Oc1ccccc1-c1nc2c(cnn2-c2ccccc2)c(=O)[nH]1 | 130 |
| 0.0066 |  | COc1ccc(CNc2nc(N3CCC[C@H]3CO)ncc2C(=O)NCCCO)cc1Cl |  |
| 0.0012 |  | COc1ccc(CNc2nc(N3CCC[C@@H]3CO)ncc2C(=O)NCc2ccccn2)cc1Cl |  |
|  | 0.5 | O=c1[nH]c(-c2ccccc2O)nc2c1cnn2-c1ccccc1 | 93 |
|  | 0.63 | CCCCOc1ccccc1-c1nc2c(cnn2-c2ccccc2)c(=O)[nH]1 | 170 |
|  | 0.25 | O=c1[nH]c(CNc2ccccc2O)nc2c1cnn2-c1ccccc1 | 125 |
|  | 0.338 | O=c1[nH]c(-c2ccccc2O)nc2c1cnn2-c1ccc(Br)cc1 | 167 |
| 0.085 |  | COc1ccc(CN(C)c2nc(OCc3ccccn3)ncc2C(=O)NCc2ccccn2)cc1Cl |  |
| 0.015 |  | COCCCNC(=O)c1cnc(OCc2ccccn2)nc1NCc1ccc(OC)c(Cl)c1 |  |
| 0.0042 |  | COc1ccc(CNc2nc(OCc3ccccn3)ncc2C(=O)OCc2ncccn2)cc1Cl |  |
|  | 0.223 | O=C(O)c1ccccc1OCc1nc2c(cnn2-c2ccccc2)c(=O)[nH]1 |  |
|  | 0.00489 | CCCCOc1ccccc1-c1nc2c(cnn2-c2ccc(Br)cc2)c(=O)[nH]1 | 160 |
| 0.013 |  | COc1ccc(CNc2nc(OCc3ccccn3)ncc2C(=O)NCCCO)cc1Cl |  |
| 0.0056 |  | COc1ccc(CNc2nc(OCc3ccccn3)ncc2C(=O)NCCN2CCOCC2)cc1Cl |  |
|  | 0.28 | CC(C)Oc1ccccc1-c1nc2c(cnn2-c2ccc(Br)cc2)c(=O)[nH]1 |  |
| 0.054 |  | COc1ccc(CNc2nc(N3CCCC[C@H]3CO)ncc2C(=O)NCc2ccccn2)cc1Cl |  |
